In the library only some 4.1% were active in any assay of this set; here they are far more common.
AHR activator – activates the human aryl hydrocarbon receptor | P35869 | activation, % at 5 µM | AID 2796 | AHR-responsive luciferase reporter cells, luminescence | 2.5% of 320,000 active; in the data active means activation above about 47%;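 further: 0% = vehicle wells and 100% = reference agonist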
Target sequence (P35869 whole entry, looked up): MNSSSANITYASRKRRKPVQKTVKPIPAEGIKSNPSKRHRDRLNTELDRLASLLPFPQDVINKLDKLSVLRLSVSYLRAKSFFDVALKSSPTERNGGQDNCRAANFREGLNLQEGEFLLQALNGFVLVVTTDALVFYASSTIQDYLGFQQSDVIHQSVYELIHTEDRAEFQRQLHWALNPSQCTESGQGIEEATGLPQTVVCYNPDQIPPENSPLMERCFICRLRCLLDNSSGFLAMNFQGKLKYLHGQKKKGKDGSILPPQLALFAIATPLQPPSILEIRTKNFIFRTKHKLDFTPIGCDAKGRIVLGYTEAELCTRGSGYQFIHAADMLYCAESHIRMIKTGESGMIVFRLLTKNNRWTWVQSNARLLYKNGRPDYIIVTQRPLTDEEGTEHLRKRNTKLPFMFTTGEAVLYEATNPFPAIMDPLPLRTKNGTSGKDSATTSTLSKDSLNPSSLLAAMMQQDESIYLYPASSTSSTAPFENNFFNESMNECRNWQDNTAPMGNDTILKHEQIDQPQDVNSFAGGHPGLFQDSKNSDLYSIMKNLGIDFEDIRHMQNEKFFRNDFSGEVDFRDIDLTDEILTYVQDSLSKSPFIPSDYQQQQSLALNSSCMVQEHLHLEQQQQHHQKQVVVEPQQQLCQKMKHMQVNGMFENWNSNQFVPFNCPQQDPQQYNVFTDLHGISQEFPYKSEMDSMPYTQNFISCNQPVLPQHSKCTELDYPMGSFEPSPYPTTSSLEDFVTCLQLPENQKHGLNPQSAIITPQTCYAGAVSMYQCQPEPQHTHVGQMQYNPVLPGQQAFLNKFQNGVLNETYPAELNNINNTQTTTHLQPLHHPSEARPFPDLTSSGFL
TbMetRS inhib – blocks T. brucei methionyl-tRNA synthetase activity; purified T. brucei MetRS, ATP depletion, Kinase-Glo luminescence; inhibition, % at 11.9 µM; 0.4% of 360,000 active; AID 624268;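 active means inhibition above a per-plate cutoff of the control wells' mean inhibition plus 3 SD, cut at about 5.5% in these data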;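 further: 0% = DMSO wells median and 100% = median of wells with control inhibitor compound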
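Assay system: T. brucei methionyl-tRNA synthetase, purified | Medium: HEPES buffer with MgCl2, KCl, DTT, spermine, BSA, pyrophosphatase | Compound: 11.9 µM single point | Incubation: 15 min enzyme-compound preincubation, 2 h reaction, 10 min detection, 25 °C | Measured by: Kinase-Glo luciferase luminescence reporting remaining unconsumed ATP | Measure: % inhibition normalized to control-well medians | Replication: Singlicate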
Efflux pump inh – inhibitors of Candida antifungal efflux pumps expressed in yeast; S. cerevisiae Candida pump triplex, Nile Red efflux; inhibition, % at 10 µM; 0.44% of 330,000 active;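 active means plate passing quality check with inhibition over a set limit, or well fluorescence over plate mean plus 4 SD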;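 further: Nile Red retained in pooled yeast measured as flow cytometry median fluorescence; 0% = buffer negative control and 100% = Enniatin B positive control; higher means more Nile Red kept so more efflux inhibition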
TAG inh – reduces triacylglycerol accumulation in H9c2 cells; Nile Red lipid (TAG) fluorescence; cells loaded with 200 µM oleic acid; inhibition, % at 12.5 µM; 0.66% of 230,000 active; AID 651582;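 active means pattern-corrected inhibition of lipid staining of at least 50% with the nuclear-stain viability signal not falling by more than 50%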;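 further: 0% = DMSO wells and 100% = triacsin C control wells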
SMARCA2 activ – SMARCA2 function activation, primary screen; MG213 cells, MMTV-luciferase reporter, dexamethasone, overnight; activation, % at 9.1 µM; 1% of 370,000 active; AID 652017; in the data active means activation above about 7.8%;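 further: 0% = vehicle wells and 100% = reference activator wells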
AHR act confirm – human AHR activation, confirmation | activation, % at 9 µM | human cells, AHR-responsive luciferase reporter, luminescence | AID 2845 | 87% of 2,300 active | shares compounds with AHR activator; in the data active means activation above about 49%;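 further: HepG2 hepatoma cells carrying a DRE-driven firefly luciferase reporter; 0% = vehicle wells and 100% = reference agonist wells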
PXR act counter – PXR activation, counter-screen for AHR activators | shares compounds with AHR activator | cell-based PXR reporter, luciferase luminescence | activation, % at 11.6 µM | 88% of 2,300 active | AID 434939; in the data active means activation above about 11%;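 further: human hepatoma DPX-2 cells expressing full-length human PXR; 0% = DMSO and 100% = reference agonist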
Yeast cmpd fluor – flagged as fluorescent in efflux inhibitor counter-screen. shares compounds with Efflux pump inh. S. cerevisiae AD/pABC3, compound fluorescence, flow cytometry. fluorescence ratio to DMSO, % at 10 µM. 4% of 1,700 active. AID 588517;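 active means fluorescence ratio to DMSO above its plate's cutoff, the plate mean ratio plus 5 SD, cut at about 210% in these data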;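 further: unstained yeast with no Nile Red so the signal is compound autofluorescence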
CaMdr1 efflux inh – inhibitors of Candida albicans Mdr1 efflux pump; 1% of 1,700 active; S. cerevisiae AD/CaMDR1, Nile Red efflux, flow cytometry; inhibition, % at 10 µM; shares compounds with Efflux pump inh; in the data active means inhibition above about 26%;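 further: 0% = DMSO vehicle and 100% = reference inhibitor; higher means more Nile Red retained so more efflux inhibition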
Cdr2 pump inh – inhibitors of Candida albicans Cdr2 efflux pump; shares compounds with Efflux pump inh; S. cerevisiae AD/CaCDR2, Nile Red retention, flow cytometry; Nile Red retention ratio vs DMSO, % at 10 µM; 4% of 1,700 active; in the data active means Nile Red retention ratio vs DMSO above about 190%;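 further: higher ratio means more blocking of Cdr2 efflux of the dye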
CaCdr1 efflux inh – inhibitors of Candida albicans Cdr1 efflux pump; shares compounds with Efflux pump inh; S. cerevisiae AD/CaCDR1, Nile Red efflux, flow cytometry; inhibition, % at 10 µM; 1% of 1,700 active;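 active means inhibition above the screen-wide mean plus twice its standard deviation, cut at about 32% in these data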
* hit, by the source's call; · = no result given; + = active, no number.

SMILES	AHR activator	TbMetRS inhib	Efflux pump inh	TAG inh	SMARCA2 activ	others
Cc1cccc(CN2CCCC(C(=O)c3ccc4c(c3)OCO4)C2)n1 (stereo unspecified)	8	-1	0	3	-1
CCN1/C(=C\C=C\C2=[N+](CC)c3ccccc3C2(C)C)C(C)(C)c2ccccc21	-18	-3	3.2*	-259	·	CaMdr1 efflux inh=1;Cdr2 pump inh=251*;CaCdr1 efflux inh=1
O=C(NC(Cc1ccccc1)P(=O)(O)Oc1ccccc1)OCc1ccccc1 (stereo unspecified)	·	·	·	·	0
Cc1cnc(-n2c(=S)[nH]c3ccccc3c2=O)s1	125*	0	0	-6	-1	AHR act confirm=137*;PXR act counter=19*
O=C(NC1CCCCC1)N1Cc2ccc(Br)cc2-n2nncc2C1	·	·	·	·	-2
O=C1CN=C(c2ccc(Br)cc2)c2oc3ccccc3c2N1	82*	-1	0	-7	1	AHR act confirm=108*;PXR act counter=29*
O=C(CN1C(=O)[C@@H](Cc2c[nH]c3ccccc23)N=C(c2ccccc2)c2ccccc21)NC1CCCCC1	·	·	·	·	-3
O=C(Nc1ccccc1)N1Cc2cc(Br)ccc2-n2nncc2C1	·	·	·	·	-2
C=CCN1C(=O)NC(=O)/C(=C/c2cc3c4c(c2)CCCN4CCC3)C1=O	2	0	1.6*	5	-3	Yeast cmpd fluor=118;CaMdr1 efflux inh=0;Cdr2 pump inh=114;CaCdr1 efflux inh=0
CC(=NCc1ccc2c(c1)OCO2)c1c(O)n(C)c(=O)n(C)c1=O	58*	0	0	-46	0
Cc1nc2cc([N+](=O)[O-])ccc2c(=O)n1-c1ccc(Br)cc1	87*	0	0	·	-1	AHR act confirm=34;PXR act counter=11*
Brc1ccc2[nH]cc(/C=N/N3CCCCC3)c2c1	83*	0	0	-3	-1	AHR act confirm=33;PXR act counter=22*
N#CC1c2ccccc2-n2nncc2CN1C(=O)c1ccc([N+](=O)[O-])o1 (stereo unspecified)	·	·	·	·	-2
C[C@@H]1C[C@H]2OC(=O)C3(CO3)[C@H]2[C@H](O)[C@]2(C)C(=O)C3OC3[C@@H]12 (stereo partly specified)	1	·	0	·	·
CCCCC1(CCCC)C(=O)NC(=Nc2cccc(C)c2)NC1=O	3	0	0	-13	-3
CCc1cc(OC)c(CCN)cc1OC	·	·	·	·	0
CC[n+]1c(/C=C/C=C/c2ccc(N(C)C)cc2)sc2ccccc21	1	-2	9.9*	22	-13	Yeast cmpd fluor=+;CaMdr1 efflux inh=10;Cdr2 pump inh=114;CaCdr1 efflux inh=0
O=C(CN1C(=O)CN=C(c2ccccc2)c2cc(Cl)ccc21)NC1CCCCC1	·	·	·	·	-8
O=C(N/N=C/c1c(O)n(Cc2ccccc2)c(=O)[nH]c1=O)c1ccccc1O	13	0	14*	·	4	Yeast cmpd fluor=98;CaMdr1 efflux inh=0;Cdr2 pump inh=101;CaCdr1 efflux inh=0
Cc1ccc2c(c1N)C(=O)c1ccccc1C2=O	73*	-1	0	·	3
Cc1nc2ccc(Cl)cc2c(=O)n1-c1ccc([N+](=O)[O-])cc1	140*	0	0	·	-3	AHR act confirm=4;PXR act counter=11*
O=C(CN1C(=O)[C@@H](Cc2ccccc2)N=C(c2ccccc2)c2ccccc21)NC1CCCCC1	·	·	·	·	-4
O=C(NCCN1CCC2(CC1)C(=O)NCN2c1ccccc1)c1cc(C(F)(F)F)ccc1C(F)(F)F	·	·	·	·	-2
CC(Cc1ccccc1)[n+]1cc(/N=C(\N)[O-])on1 (stereo unspecified)	0	-2	1.1*	10	-2	Yeast cmpd fluor=95;CaMdr1 efflux inh=0;Cdr2 pump inh=103;CaCdr1 efflux inh=0
C(=NN1CCCCCC1)c1c[nH]c2ccccc12	·	0	·	0	1
Cc1cc(N=Nc2ccccc2C)ccc1N	80*	·	0	30	4	AHR act confirm=130*;PXR act counter=12*

Screening data: PubChem, several laboratories
